The list is not random: actives were taken first. Their share in the collection is about 1.8%.
CHRM4 PAM: CHRM4 positive allosteric modulation; P08173; CHO-K1 hM4/Gqi5, Fluo-8 calcium fluorescence, ACh EC20; 0% = ACh EC20, 100% = maximal ACh; activation, % at 3 µM; 360,000 compounds, 0.4% hits; AID 624126;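 active = activation above its plate's cutoff, the mean activation of sample wells plus 3 SD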
CHRM4 agonist: CHRM4 agonism in calcium assay | P08173 | 360,000 compounds, 0.14% hits | CHO-K1 hM4/Gqi5, Fluo-8 calcium fluorescence; vehicle 0%, full acetylcholine response 100% | activation, % at 3 µM;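 active = activation above the run mean over all test wells plus 3 SD, cut at about 32% in these data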;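 also: peak over basal fluorescence ratio per well then scaled between controls; 0% = DMSO wells and 100% = acetylcholine at EC100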
CHRM5 antagonist: blocks acetylcholine activation of human M5 receptor; P08912; CHO-hM5 cells, Fluo-8 calcium fluorescence, ACh EC80; inhibition, % at 3 µM; 360,000 compounds, 0.59% hits;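 active = inhibition above a per-plate cutoff, the mean of that plate's test compounds plus 3 SD, cut at about 27% in these data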;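 also: 0% = acetylcholine EC80 with DMSO and 100% = DMSO without agonist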
Target sequence (P08912 whole entry, looked up): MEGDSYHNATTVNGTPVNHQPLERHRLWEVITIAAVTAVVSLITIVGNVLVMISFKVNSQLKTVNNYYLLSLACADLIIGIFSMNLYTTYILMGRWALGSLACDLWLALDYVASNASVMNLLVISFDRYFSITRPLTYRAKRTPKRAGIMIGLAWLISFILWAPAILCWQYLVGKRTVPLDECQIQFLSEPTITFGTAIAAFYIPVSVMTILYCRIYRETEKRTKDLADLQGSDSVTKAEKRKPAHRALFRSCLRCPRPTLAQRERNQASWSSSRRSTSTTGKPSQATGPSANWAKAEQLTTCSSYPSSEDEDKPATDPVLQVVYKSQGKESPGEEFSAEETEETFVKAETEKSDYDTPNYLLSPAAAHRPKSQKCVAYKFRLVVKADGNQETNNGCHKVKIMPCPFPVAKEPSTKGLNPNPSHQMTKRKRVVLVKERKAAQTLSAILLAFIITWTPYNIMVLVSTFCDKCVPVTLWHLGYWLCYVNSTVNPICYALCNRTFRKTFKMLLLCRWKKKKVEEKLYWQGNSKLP
M5 ag: CHRM5 agonism in calcium assay; activation, % at 3 µM; CHO-K1 hM5 cells, Fluo-8 calcium fluorescence; 0% DMSO wells, 100% maximal acetylcholine response; AID 624037; 360,000 compounds, 0.19% hits;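 active = activation above the run's mean over test compounds plus 3 SD, cut at about 23% in these data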;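 also: signal is peak over basal fluorescence ratio across the kinetic read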
M4 antag: blocks acetylcholine activation of human M4 receptor; CHO-hM4 cells, ACh EC80, Fluo-8 calcium fluorescence; inhibition, % at 3 µM; 360,000 compounds, 0.73% hits; AID 624125;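 active = inhibition above its plate's cutoff, the mean inhibition of sample wells plus 3 SD, cut at about 27% in these data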;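 also: 0% = acetylcholine EC80 with DMSO and 100% = DMSO without agonist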
CHRM5 PAM: potentiates acetylcholine response at human M5 receptor | activation, % at 3 µM | CHO-K1 hM5, Fluo-8 calcium, ACh EC20 PAM; 0% = ACh EC20, 100% = ACh EC100 | 360,000 compounds, 0.3% hits | AID 624038;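 active = activation above the run cutoff, the mean activation of all test compounds plus 3 SD, cut at about 18% in these data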
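Assay system – human M5 receptor in CHO-K1 cells · Read-out – % activation, ACh-normalized · Technique – Fluo-8 calcium fluorescence · Dosing – single-point, 3 µM nominal · Incubation – Fluo-8 loading 80 min at 37 °C plus 30 min room temperature · Repeats – singlicate, one well per test compound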
Active calls of the source: *.

What do the screens show for `CCOC(=O)N1CCN(CC(=O)N2c3ccccc3Sc3ccccc32)CC1`?
CHRM4 PAM: 2; CHRM4 agonist: 4; CHRM5 antagonist: 1; M5 ag: 14; M4 antag: -16; CHRM5 PAM: 1

What do the screens show for `O=C(N/N=C/c1ccc(-c2ccc(Cl)c(C(=O)O)c2)o1)c1cc2c(ccc3ccccc32)o1`?
CHRM4 PAM: 9; CHRM4 agonist: 1; CHRM5 antagonist: 5; M5 ag: 2; M4 antag: 27*; CHRM5 PAM: 6

Results for O=C(CN1CCN(c2ccccc2O)CC1)Nc1ccc2c(c1)OCCCO2 ?
CHRM4 PAM: 5; CHRM4 agonist: 1; CHRM5 antagonist: 2; M5 ag: 1; M4 antag: 0; CHRM5 PAM: -1

What do the screens show for `COc1cccc(OCC(=O)NNC(=S)Nc2ccc(Cl)cc2Cl)c1`?
CHRM4 PAM: 0; CHRM4 agonist: 9; CHRM5 antagonist: -2; M5 ag: 1; M4 antag: -2; CHRM5 PAM: -5

What do the screens show for `Cc1nc2ccccc2nc(C)c1=NOCc1ccc(C#N)cc1`?
CHRM4 PAM: 19*; CHRM4 agonist: 2; CHRM5 antagonist: 4; M5 ag: 0; M4 antag: -1; CHRM5 PAM: 5

How did COc1ccc(OC)c(C(=O)CN2C(=O)C(=O)N(C3CCCC3)C2=O)c1 do in these assays?
CHRM4 PAM: 7; CHRM4 agonist: 0; CHRM5 antagonist: 5; M5 ag: -1; M4 antag: -2; CHRM5 PAM: 15

Results for C=CC[C@@H](CC(=O)N(CCO)Cc1ccccc1)C(=O)NC[C@H](OC(=O)[C@@H](CC=C)Cc1ccc(F)cc1)c1ccccc1 ?
CHRM4 PAM: -10; CHRM4 agonist: 27; CHRM5 antagonist: 13; M5 ag: 1; M4 antag: 30*; CHRM5 PAM: -39

What do the screens show for `CC(Sc1ccsc1[N+](=O)[O-])C(=O)NCc1ccco1` (stereo not given)?
CHRM4 PAM: 23*; CHRM4 agonist: 1; CHRM5 antagonist: 1; M5 ag: 1; M4 antag: 5; CHRM5 PAM: 12

How did COc1ccc(-c2n(CC(=O)OC3CC(C)CCC3C(C)C)c3ccccc3[n+]2C)cc1 (stereo not given) do in these assays?
CHRM4 PAM: -15; CHRM4 agonist: 4; CHRM5 antagonist: 40*; M5 ag: -7; M4 antag: 22; CHRM5 PAM: -18

What do the screens show for `COc1ccc(NC(=O)Cc2ccccc2)cn1`?
CHRM4 PAM: 0; CHRM4 agonist: 4; CHRM5 antagonist: 1; M5 ag: -2; M4 antag: 0; CHRM5 PAM: 4

Results for COc1ccc(-c2csc(N(CCCN(C)C)C(=O)c3ccc(C)cc3)n2)cc1 ?
CHRM4 PAM: 49*; CHRM4 agonist: 23; CHRM5 antagonist: -7; M5 ag: -7; M4 antag: 49*; CHRM5 PAM: 7

How did CCOC(=O)c1sc(NC(=O)CSc2n[nH]c(-c3ccccc3)n2)c(C#N)c1C do in these assays?
CHRM4 PAM: -12; CHRM4 agonist: 15; CHRM5 antagonist: 34*; M5 ag: 5; M4 antag: 0; CHRM5 PAM: -24

What do the screens show for `CCN(CC)c1ccc(C2C(C(=O)OCCOC(C)C)=C(C)NC3=C2C(=O)CCC3)cc1` (stereo not given)?
CHRM4 PAM: -20; CHRM4 agonist: 1; CHRM5 antagonist: 25; M5 ag: -7; M4 antag: 33*; CHRM5 PAM: -21

How did COc1ccc(CCNc2nc(-c3cccnc3)nc3ccccc23)cc1OC do in these assays?
CHRM4 PAM: -19; CHRM4 agonist: 15; CHRM5 antagonist: 39*; M5 ag: 0; M4 antag: 28*; CHRM5 PAM: -15

Results for COc1cccc(N=C2NC(=O)/C(=C/c3cc([N+](=O)[O-])ccc3O)S2)c1 ?
CHRM4 PAM: -10; CHRM4 agonist: 1; CHRM5 antagonist: 2; M5 ag: 1; M4 antag: 6; CHRM5 PAM: 1

Results for CCCCN(C=O)c1c(CC)nc2ccc(C(=O)NCc3ccc4c(c3)OCO4)cn12 ?
CHRM4 PAM: -6; CHRM4 agonist: 7; CHRM5 antagonist: 16; M5 ag: 3; M4 antag: -9; CHRM5 PAM: -6

What do the screens show for `FC(F)Oc1ccc(NC(=S)NC2CCSc3ccccc32)cc1` (stereo not given)?
CHRM4 PAM: -19; CHRM4 agonist: 17; CHRM5 antagonist: 43*; M5 ag: 0; M4 antag: 60*; CHRM5 PAM: -18

Results for CC(O)(C#CCN1CCCCCC1)c1ccccc1 (stereo not given) ?
CHRM4 PAM: -20; CHRM4 agonist: 15; CHRM5 antagonist: 26; M5 ag: -6; M4 antag: 23; CHRM5 PAM: -16

How did O=C(c1ccccc1)N(Cc1ccccc1)Cc1ccccc1 do in these assays?
CHRM4 PAM: -3; CHRM4 agonist: 0; CHRM5 antagonist: -1; M5 ag: -1; M4 antag: 10; CHRM5 PAM: 0

Results for O=C(NCC(c1ccco1)N1CCN(c2ccccc2)CC1)C(=O)NC1CCCCC1 (stereo not given) ?
CHRM4 PAM: -5; CHRM4 agonist: 0; CHRM5 antagonist: 2; M5 ag: 2; M4 antag: 14; CHRM5 PAM: -5

What do the screens show for `CC1(C)OC(=O)C2=C(C[C@@H](C3CCCCC3)O[C@H]2c2ccccc2)O1`?
CHRM4 PAM: -7; CHRM4 agonist: -3; CHRM5 antagonist: -3; M5 ag: -5; M4 antag: -10; CHRM5 PAM: -9

What do the screens show for `CCCCc1c(-c2ccccc2)ncn1CCc1ccccc1OC`?
CHRM4 PAM: -12; CHRM4 agonist: 6; CHRM5 antagonist: 8; M5 ag: 1; M4 antag: 15; CHRM5 PAM: -21

How did Cc1ccc(C(=O)NNC(=S)NC(=O)c2ccc(Cl)cc2Cl)cc1 do in these assays?
CHRM4 PAM: -41; CHRM4 agonist: 160*; CHRM5 antagonist: 8; M5 ag: 77*; M4 antag: 36*; CHRM5 PAM: -17

Results for Cc1ccnc(SCc2cc(=O)c(OC(=O)c3ccc(Br)o3)co2)n1 ?
CHRM4 PAM: 3; CHRM4 agonist: 0; CHRM5 antagonist: 17; M5 ag: 0; M4 antag: 9; CHRM5 PAM: 34*

How did Cc1ccc(S(=O)(=O)N(C)C)cc1NC(=O)C1CCCCN1S(=O)(=O)c1ccccc1 (stereo not given) do in these assays?
CHRM4 PAM: 24*; CHRM4 agonist: 1; CHRM5 antagonist: 3; M5 ag: -6; M4 antag: -3; CHRM5 PAM: -5

How did O=C(CC1C=CCC1)Nc1ccccc1 (stereo not given) do in these assays?
CHRM4 PAM: 9; CHRM4 agonist: 1; CHRM5 antagonist: -6; M5 ag: 3; M4 antag: -9; CHRM5 PAM: 20*
